According to ChEMBL document CHEMBL1126072, “Hydantoin bioisosteres. In vivo active spiro hydroxy acetic acid aldose reductase inhibitors” (J Med Chem, 1992):

What was measured:
[1] = molecular target: T1, Aldo-keto reductase family 1 member B1 (Homo sapiens, UniProt P15121); experiment: Inhibitory activity against human placental aldose reductase
Rattus norvegicus [2] = experiment: Inhibition of sorbitol accumulation in sciatic nerves from streptozotocin-diabetic rats dosed at 3*25 mg/kg over 27h.; assay type: functional, Sciatic nerve
Rattus norvegicus [3] = experiment: Effective dose was tested against the inhibition of sorbitol accumulation in sciatic nerves from streptozotocin-diabetic rats dosed at 3*25 mg/kg over 27h.; assay type: functional; conditions: Sciatic nerve
Rattus norvegicus [4] = experiment: In vivo inhibition of sorbitol accumulation in sciatic nerves from streptozotocin-diabetic rats dosed at 1*25 mg/kg over 5 days.; assay type: functional, Sciatic nerve
Rattus norvegicus [5] = experiment: Inhibition of sorbitol accumulation in sciatic nerves from streptozotocin-diabetic rats dosed at 3*10 mg/kg over 27h.; assay type: functional, Sciatic nerve
Method in brief: (§1)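 Male Sprague-Dawley rats (180–220 g, 42–54 days) made diabetic with streptozotocin 85 mg/kg at 0 h. Oral gavage at 4, 7 and 24 h, dose quoted per time point. Sciatic nerve sorbitol measured with sorbitol dehydrogenase/NAD in pH 9.4 glycine. Mean (±SEM) percent inhibition against untreated diabetic controls, Student's t test on absolute sorbitol.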

Rattus norvegicus [6] = experiment: In vivo inhibition of sorbitol accumulation in sciatic nerves from streptozotocin-diabetic rats dosed at 3*25 mg/kg over 27h.; assay type: functional, Sciatic nerve
Rattus norvegicus [7] = experiment: Plasma concentration at 3h after the last dose of 25 mg/kg for 5 days.; assay type: functional
Rattus norvegicus [8] = experiment: Nerve concentration at 3h after the last dose of 25 mg/kg for 5 days.; assay type: functional
[9] = molecular target: T1, Aldo-keto reductase family 1 member B1; experiment: Compound was tested in vitro for its inhibitory activity against human placental aldose reductase
Rattus norvegicus [10] = experiment: Inhibition of sorbitol accumulation in sciatic nerves from streptozotocin-diabetic rats dosed at 3*50 mg/kg over 27h.; assay type: functional, Sciatic nerve; method in brief: as §1
[11] = molecular target: T1, Aldo-keto reductase family 1 member B1; experiment: ARI(aldose reductase inhibitor) enantiospecificity against human placental aldose reductase.

Compound | IC50 [1] | Inhibition (Rattus norvegicus [2]) | ED50 (Rattus norvegicus [3]) | also measured
C1CCC(NC2CCCCC2)CC1.O=C(O)C[C@]1(O)C[C@@H](C(=O)c2ccccc2)Oc2ccc(F)cc21 | 1.39 µM | 1% |  | 
C[C@@H]1COc2ccc(F)cc2[C@]1(O)CC(=O)O | 11 µM |  |  | 
O=C(O)C[C@@]1(O)c2cc(F)ccc2O[C@@H]2CCCC[C@@H]21 | 11 µM |  |  | 
Cc1cc2c(cc1[N+](=O)[O-])[C@](O)(CC(=O)O)C[C@@H](C)O2 | 0.09 µM | 39% | 35 mg/kg | 
C[C@@H]1C[C@@](O)(CC(=O)O)c2cc([N+](=O)[O-])c(Cl)cc2O1 | 0.11 µM | 67% | 14.9 mg/kg | 
C[C@@H]1C[C@@](O)(CC(=O)O)c2ccc(F)cc2O1 | 5.42 µM |  |  | 
O=C(O)C[C@]1(O)C[C@@H](c2ccccc2)Oc2ccc(F)cc21 | 2.67 µM |  |  | Inhibition (Rattus norvegicus [10]): 3%
CC(C)(C)[C@@H]1C[C@@](O)(CC(=O)O)c2cc(F)ccc2O1 | 0.36 µM | 29% | 47.6 mg/kg | 
CC[C@@H]1C[C@@](O)(CC(=O)O)c2cc(F)ccc2O1 | 0.62 µM | 27% | 50.6 mg/kg | 
O=C(O)C[C@]1(O)C[C@@H](CCc2ccccc2)Oc2ccc(F)cc21 | 1.14 µM | 5% |  | 
C[C@@H]1C[C@@](O)(CC(=O)O)C2=C(C=CCC2(C)[N+](=O)[O-])O1 (stereo not given in full) | 1.63 µM | -31% |  | 
C[C@@H]1C[C@@](O)(CC(=O)O)c2cc(Cl)c3ccccc3c2O1 | 0.4 µM | 45% | 29.1 mg/kg | 
C[C@@H]1C[C@@](O)(CC(=O)O)c2cc(C#N)c(F)cc2O1 | 0.13 µM |  | 29.2 mg/kg | Inhibition (Rattus norvegicus [5]): 15%
Cc1cc(Cl)cc2c1O[C@H](C)C[C@@]2(O)CC(=O)O | 1.18 µM | 28% | 49 mg/kg | 
CC(C)[C@@H]1C[C@@](O)(CC(=O)O)c2cc(F)ccc2O1 | 0.57 µM | -7% |  | 
C[C@@H]1C[C@@](O)(CC(=O)O)c2cc(F)c(Br)cc2O1 | 0.09 µM |  | 4.94 mg/kg | Inhibition (Rattus norvegicus [4]): 44%; Inhibition (Rattus norvegicus [5]): 73%; Inhibition (Rattus norvegicus [6]): 73%; Tissue levels (Rattus norvegicus [7]): 8.8 µg/mL; Tissue levels (Rattus norvegicus [8]): 1.31 µg/mL; IC50 [9]: 0.12 µM
C[C@@H]1C[C@@](O)(CC(=O)O)c2ccccc2O1 | 14.8 µM |  |  | Inhibition (Rattus norvegicus [10]): 9%
C[C@@H]1C[C@@](O)(CC(=O)O)c2cc([N+](=O)[O-])ccc2O1 | 0.08 µM | 74% | 12 mg/kg | 
C[C@H]1Oc2ccc(F)cc2[C@](O)(CC(=O)O)[C@H]1C | 0.91 µM | 29% | 47.6 mg/kg | 
C[C@@H]1C[C@@](O)(CC(=O)O)c2cc(Br)cc(Cl)c2O1 | 5.16 µM |  |  | 
C[C@@H]1C[C@@](O)(CC(=O)O)c2cc([N+](=O)[O-])c(F)cc2O1 | 0.07 µM |  |  | Inhibition (Rattus norvegicus [5]): 5%
C[C@@H]1[C@@H](C)Oc2ccc(F)cc2[C@]1(O)CC(=O)O | 29.4 µM |  |  | 
C[C@@H]1C[C@@](O)(CC(=O)O)c2cc(Cl)c(OCc3ccccc3)cc2O1 | 0.06 µM |  | 32 mg/kg | Inhibition (Rattus norvegicus [5]): 12%
C[C@@H]1C[C@@](O)(CC(=O)O)c2cc(Cl)c(Cl)cc2O1 |  |  |  | IC50 [11]: 5.62 µM
C[C@@H]1C[C@@](O)(CC(=O)O)c2cc(S(C)(=O)=O)ccc2O1 | 8.22 µM |  |  | 
C[C@@H]1C[C@@](O)(CC(=O)O)c2ccc(C(=O)O)cc2O1 | 0.07 µM | 48% | 26.6 mg/kg | 
CCC[C@@H]1C[C@@](O)(CC(=O)O)c2cc(F)ccc2O1 | 0.97 µM | 16% | 70.8 mg/kg | 
C[C@@H]1C[C@@](O)(CC(=O)O)c2cc(F)c(F)cc2O1 | 0.25 µM |  | 5.94 mg/kg | Inhibition (Rattus norvegicus [4]): -20%; Inhibition (Rattus norvegicus [5]): 67%; Inhibition (Rattus norvegicus [6]): 67%; Tissue levels (Rattus norvegicus [7]): 2.19 µg/mL; Tissue levels (Rattus norvegicus [8]): <0.1 µg/mL; IC50 [9]: 0.35 µM

Continued, in another order:

IC50 [1] | Compound | Inhibition (Rattus norvegicus [2]) | ED50 (Rattus norvegicus [3]) | also measured
1 µM | C[C@@H]1C[C@@](O)(CC(=O)O)c2cc(Cl)cc(Cl)c2O1 | 48% | 26.6 mg/kg | 
0.07 µM | C[C@@H]1C[C@@](O)(CC(=O)O)c2cc(Cl)c(Br)cc2O1 |  | 11.3 mg/kg | Inhibition (Rattus norvegicus [4]): 33%; Inhibition (Rattus norvegicus [5]): 46%; Inhibition (Rattus norvegicus [6]): 46%; Tissue levels (Rattus norvegicus [7]): 12.7 µg/mL; Tissue levels (Rattus norvegicus [8]): 3.11 µg/mL; IC50 [9]: 0.05 µM
5.7 µM | C[C@@H]1C[C@@](O)(CC(=O)O)c2cccc(Cl)c2O1 |  |  | 
1.67 µM | C[C@@H]1C[C@@](O)(CC(=O)O)c2cc(Br)ccc2O1 | 21% | 60.8 mg/kg | 
0.1 µM | CCc1cc2c(cc1Cl)[C@](O)(CC(=O)O)C[C@@H](C)O2 |  | 13.6 mg/kg | Inhibition (Rattus norvegicus [5]): 40%
3.32 µM | C[C@@H]1C[C@@](O)(CC(=O)O)c2ccc(Cl)cc2O1 | 0% |  | 
43.5 µM | C[C@@H]1C[C@@](O)(CC(=O)O)c2c(Cl)cccc2O1 |  |  | 
0.39 µM | C[C@@H]1C[C@@](O)(CC(=O)O)c2cc(Cl)c(F)cc2O1 |  | 19 mg/kg | Inhibition (Rattus norvegicus [4]): -30%; Inhibition (Rattus norvegicus [5]): 29%; Inhibition (Rattus norvegicus [6]): 29%; Tissue levels (Rattus norvegicus [7]): 13.4 µg/mL; Tissue levels (Rattus norvegicus [8]): 2.35 µg/mL; IC50 [9]: 0.41 µM
29.4 µM | C[C@@H]1C[C@@](O)(CC(=O)O)c2c(Cl)cc(Cl)cc2O1 |  |  | 
1.86 µM | CC1(C)C[C@@](O)(CC(=O)O)c2cc(Cl)c(Cl)cc2O1 | 6% |  | 
4.5 µM | C[C@@H]1C[C@@](O)(CC(=O)O)c2c(ccc(F)c2Br)O1 |  |  | 
0.78 µM | C[C@@H]1C[C@@](O)(CC(=O)O)c2ccc(Cl)c(Cl)c2O1 |  |  | 
0.4 µM | CC1(C)C[C@@](O)(CC(=O)O)c2cc([N+](=O)[O-])ccc2O1 | 37% | 37.2 mg/kg | 
95.5 µM | C[C@@H]1C[C@@](O)(CC(=O)O)c2c(ccc(Cl)c2[N+](=O)[O-])O1 |  |  | 
0.19 µM | COc1cc2c(cc1Cl)[C@](O)(CC(=O)O)C[C@@H](C)O2 | 53% | 36.5 mg/kg | 
281 µM | COc1ccc2c(c1)[C@](O)(CC(=O)O)C[C@@H](C)O2 |  |  | 
11.3 µM | Cc1ccc2c(c1)[C@](O)(CC(=O)O)C[C@@H](C)O2 | -16% |  | 
0.65 µM | CC(=O)c1ccc2c(c1)[C@](O)(CC(=O)O)C[C@@H](C)O2 | 5% |  | 
0.24 µM | Cc1cc2c(cc1Cl)[C@](O)(CC(=O)O)C[C@@H](C)O2 | 72% | 12.7 mg/kg | 
0.82 µM | C[C@@H]1C[C@@](O)(CC(=O)O)c2cc(Cl)ccc2O1 | 67% | 14.9 mg/kg | 
1.63 µM | C[C@@H]1C[C@@](O)(CC(=O)O)c2c(ccc(Cl)c2Cl)O1 | 50% | 25 mg/kg | 
13.1 µM | C[C@@H]1C[C@@](O)(CC(=O)O)c2c(Cl)ccc(Cl)c2O1 |  |  | 
14.8 µM | CC1(C)C[C@@](O)(CC(=O)O)c2c(ccc(Cl)c2Cl)O1 |  |  | 
